From ChEMBL document CHEMBL1137674, “Synthesis and antibacterial evaluation of novel 4-alkyl substituted phenyl beta-aldehyde ketone derivatives” (2009)
≈ marks a conversion by molar mass, not a printed value.

Assays:
Format in all cases: functional
[1] = tested on: Staphylococcus aureus; test: Antimicrobial activity against Staphylococcus aureus ATCC 25923 after 16 to 18 hrs by agar dilution method
Outline: (§1)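 Agar dilution following NCCLS/CLSI, with twofold serial dilutions of the compounds and reference drugs in Mueller-Hinton agar. Inocula were overnight cultures (16-18 h, 37 °C) adjusted to 0.5 McFarland. Compounds were dissolved in DMSO, which served as the control. MIC was taken as the lowest concentration preventing viable growth after 16-18 h incubation.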

[2] = tested on: Staphylococcus aureus; test: Antimicrobial activity against methicillin-resistant Staphylococcus aureus isolate 5 after 16 to 18 hrs by agar dilution method
Outline: (§2)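 Agar dilution MIC on Mueller-Hinton agar with the test agents mixed into the medium. MIC was read as the lowest concentration preventing viable growth after 16–18 h incubation.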

[3] = tested on: Staphylococcus aureus; test: Antimicrobial activity against methicillin-resistant Staphylococcus aureus isolate 2 after 16 to 18 hrs by agar dilution method; outline: as §2
[4] = tested on: Staphylococcus aureus; test: Antimicrobial activity against methicillin-resistant Staphylococcus aureus isolate 4 after 16 to 18 hrs by agar dilution method; outline: as §2
[5] = tested on: Escherichia coli; test: Antimicrobial activity against Escherichia coli ATCC 25922 after 16 to 18 hrs by agar dilution method; outline: as §1
[6] = tested on: Staphylococcus aureus; test: Antimicrobial activity against methicillin-resistant Staphylococcus aureus isolate 1 after 16 to 18 hrs by agar dilution method; outline: as §2
[7] = tested on: Pseudomonas aeruginosa; test: Antimicrobial activity against Pseudomonas aeruginosa ATCC 27853 after 16 to 18 hrs by agar dilution method; outline: as §1
[8] = tested on: Staphylococcus aureus; test: Antimicrobial activity against methicillin-resistant Staphylococcus aureus isolate 3 after 16 to 18 hrs by agar dilution method; outline: as §2
[9] = tested on: Staphylococcus aureus; test: Antimicrobial activity against Staphylococcus aureus isolate 10 after 16 to 18 hrs by agar dilution method
[10] = tested on: Staphylococcus aureus; test: Antimicrobial activity against Staphylococcus aureus isolate 5 after 16 to 18 hrs by agar dilution method
[11] = tested on: Staphylococcus aureus; test: Antimicrobial activity against Staphylococcus aureus isolate 9 after 16 to 18 hrs by agar dilution method
[12] = tested on: Staphylococcus aureus; test: Antimicrobial activity against Staphylococcus aureus isolate 2 after 16 to 18 hrs by agar dilution method; outline: as §2
[13] = tested on: Staphylococcus aureus; test: Antimicrobial activity against Staphylococcus aureus isolate 1 after 16 to 18 hrs by agar dilution method
[14] = tested on: Staphylococcus aureus; test: Antimicrobial activity against Staphylococcus aureus isolate 7 after 16 to 18 hrs by agar dilution method; outline: as §2
[15] = tested on: Staphylococcus aureus; test: Antimicrobial activity against Staphylococcus aureus isolate 4 after 16 to 18 hrs by agar dilution method
[16] = tested on: Staphylococcus aureus; test: Antimicrobial activity against Staphylococcus aureus isolate 8 after 16 to 18 hrs by agar dilution method; outline: as §2
[17] = tested on: Staphylococcus aureus; test: Antimicrobial activity against Staphylococcus aureus isolate 6 after 16 to 18 hrs by agar dilution method
[18] = tested on: Staphylococcus aureus; test: Antimicrobial activity against Staphylococcus aureus isolate 3 after 16 to 18 hrs by agar dilution method

| SMILES | MIC [1] [µg/mL] | MIC [5] [µg/mL] | MIC [7] [µg/mL] | further results |
| --- | --- | --- | --- | --- |
| CO/N=C/CC(=O)c1ccc(C(C)C)cc1 | 2 (≈ 9.12 µM) | > 64 | > 64 | MIC [2]: 4 µg/mL (≈ 18.2 µM); MIC [3]: 8 µg/mL (≈ 36.5 µM); MIC [4]: 8 µg/mL (≈ 36.5 µM); MIC [6]: 8 µg/mL (≈ 36.5 µM); MIC [8]: 8 µg/mL (≈ 36.5 µM) |
| CCO/N=C/CC(=O)c1ccc(C)cc1 | 4 (≈ 19.5 µM) | 64 (≈ 312 µM) | 64 (≈ 312 µM) | – |
| CCCCCCCCCC(=O)CC(O)S(=O)(=O)[O-].[Na+] (configuration not stated) [SODIUM HOUTTUYFONATE] | – | – | – | MIC [9]: 32 µg/mL; MIC [10]: 32 µg/mL; MIC [11]: 64 µg/mL; MIC [12]: 64 µg/mL; MIC [13]: 64 µg/mL; MIC [14]: 64 µg/mL; MIC [15]: 64 µg/mL; MIC [16]: 64 µg/mL; MIC [17]: 64 µg/mL; MIC [18]: 64 µg/mL |
| CCO/N=C(/C/C=N/OCC)c1ccc(C(C)C)cc1 | 32 (≈ 116 µM) | > 64 | > 64 | – |
| CCCCCc1ccc(C(=O)C/C=N/OCC)cc1 | 4 (≈ 15.3 µM) | > 64 | > 64 | – |
| Cc1ccc(C(=O)C/C=N/NC(N)=O)cc1 | > 64 | > 64 | > 64 | – |
| CO/N=C/CC(=O)c1ccc(C)cc1 | 4 (≈ 20.9 µM) | 64 (≈ 335 µM) | 64 (≈ 335 µM) | MIC [2]: 8 µg/mL (≈ 41.8 µM); MIC [3]: 8 µg/mL (≈ 41.8 µM); MIC [4]: 8 µg/mL (≈ 41.8 µM); MIC [6]: 8 µg/mL (≈ 41.8 µM); MIC [8]: 8 µg/mL (≈ 41.8 µM) |
| CCO/N=C(/C/C=N/OCC)c1ccc(CC)cc1 | 32 (≈ 122 µM) | > 64 | > 64 | – |
| CCc1ccc(/C(C/C=N/OC)=N\OC)cc1 | 32 (≈ 137 µM) | > 64 | > 64 | – |
| CCCCCc1ccc(/C(C/C=N/OCC)=N\OCC)cc1 | 64 (≈ 210 µM) | > 64 | > 64 | – |
| CCCCCc1ccc(C(=O)CC(O)S(=O)(=O)[O-])cc1.[Na+] (configuration not stated) | > 64 | > 64 | > 64 | – |
| CCCCCCCCCC(=O)CC=O [HOUTTUYNIN] | 32 (≈ 161 µM) | – | – | MIC [2]: 16 µg/mL (≈ 80.7 µM); MIC [3]: 16 µg/mL (≈ 80.7 µM); MIC [4]: 16 µg/mL (≈ 80.7 µM); MIC [6]: 16 µg/mL (≈ 80.7 µM); MIC [8]: 16 µg/mL (≈ 80.7 µM) |
| C[C@H]1COc2c(N3CCN(C)CC3)c(F)cc3c(=O)c(C(=O)O)cn1c23.C[C@H]1COc2c(N3CCN(C)CC3)c(F)cc3c(=O)c(C(=O)O)cn1c23.O [LEVOFLOXACIN] | 0.25 | 0.025 | 0.5 | MIC [9]: 0.5 µg/mL; MIC [10]: 0.125 µg/mL; MIC [2]: 16 µg/mL; MIC [3]: 8 µg/mL; MIC [4]: 16 µg/mL; MIC [11]: 0.25 µg/mL; MIC [6]: 8 µg/mL; MIC [12]: 0.5 µg/mL; MIC [13]: 0.25 µg/mL; MIC [14]: 0.25 µg/mL; MIC [15]: 0.25 µg/mL; MIC [16]: 0.25 µg/mL; MIC [17]: 0.5 µg/mL; MIC [8]: 16 µg/mL; MIC [18]: 0.25 µg/mL |
| CCCCCc1ccc(C(=O)C/C=N/OC)cc1 | 4 (≈ 16.2 µM) | 64 (≈ 259 µM) | 64 (≈ 259 µM) | – |
| CCO/N=C/CC(=O)c1ccc(CC)cc1 | 4 (≈ 18.2 µM) | > 64 | > 64 | – |
| NC(=O)N/N=C/CC(=O)c1ccccc1 | > 64 | > 64 | > 64 | – |
| CO/N=C/CC(=O)c1ccccc1 | 64 (≈ 361 µM) | > 64 | > 64 | – |
| CCCCCc1ccc(/C(C/C=N/OC)=N\OC)cc1 | 64 (≈ 232 µM) | > 64 | > 64 | – |
| O=C(C/C=N/O)c1ccccc1 | 64 (≈ 392 µM) | > 64 | > 64 | – |
| O=CCC(=O)c1ccccc1 | > 64 | > 64 | > 64 | – |
| CCc1ccc(C(=O)C/C=N/OC)cc1 | 4 (≈ 19.5 µM) | > 64 | > 64 | – |
| NC(=S)N/N=C/CC(=O)c1ccccc1 | > 64 | > 64 | > 64 | – |
| CO/N=C(/C/C=N/OC)c1ccc(C(C)C)cc1 | 32 (≈ 129 µM) | > 64 | > 64 | – |
| Cc1ccc(C(=O)CC=O)cc1 | > 64 | > 64 | > 64 | – |
| CC[C@H]1OC(=O)[C@H](C)[C@@H](O[C@H]2C[C@@](C)(OC)[C@@H](O)[C@H](C)O2)[C@H](C)[C@@H](O[C@@H]2O[C@H](C)C[C@H](N(C)C)[C@H]2O)[C@](C)(OC)C[C@@H](C)C(=O)[C@H](C)[C@@H](O)[C@]1(C)O [CLARITHROMYCIN] | 0.12 (≈ 0.16 µM) | 32 (≈ 42.8 µM) | > 64 | – |
| Cc1ccc(C(=O)C/C=N/O)cc1 | 64 (≈ 361 µM) | > 64 | > 64 | – |
| Cc1ccc(C(=O)C/C=N/NC(N)=S)cc1 | > 64 | > 64 | > 64 | – |
| CC(C)c1ccc(C(=O)CC(O)S(=O)(=O)[O-])cc1.[Na+] (configuration not stated) | > 64 | > 64 | > 64 | – |
| CCO/N=C/CC(=O)c1ccc(C(C)C)cc1 | 1 (≈ 4.29 µM) | > 64 | > 64 | MIC [9]: 4 µg/mL (≈ 17.1 µM); MIC [10]: 1 µg/mL (≈ 4.29 µM); MIC [2]: 8 µg/mL (≈ 34.3 µM); MIC [3]: 8 µg/mL (≈ 34.3 µM); MIC [4]: 16 µg/mL (≈ 68.6 µM); MIC [11]: 4 µg/mL (≈ 17.1 µM); MIC [6]: 16 µg/mL (≈ 68.6 µM); MIC [12]: 16 µg/mL (≈ 68.6 µM); MIC [13]: 4 µg/mL (≈ 17.1 µM); MIC [14]: 8 µg/mL (≈ 34.3 µM); MIC [15]: 2 µg/mL (≈ 8.57 µM); MIC [16]: 8 µg/mL (≈ 34.3 µM); MIC [17]: 4 µg/mL (≈ 17.1 µM); MIC [8]: 8 µg/mL (≈ 34.3 µM); MIC [18]: 4 µg/mL (≈ 17.1 µM) |
